Measurements gathered from unrelated publications.
Each line is one published result; the experiments were not run side by side.
Effect on: cell growth or viability

SMILES	cell line	method	time	IC50
COc1ccc(-c2cnc3c(n2)CCCC3)nc1	MCF-10A		48 h	> 50 µM
COc1cccc2c1C(=O)c1c(O)c3c(c(O)c1C2=O)C[C@@](O)(C(=O)CO)C[C@@H]3O[C@H]1C[C@H](N)[C@H](O)[C@H](C)O1	MCF-10A		48 h	77 µM
C=C1CC[C@@H]2[C@](C)(CO)[C@H](O)CC[C@@]2(C)[C@@H]1C/C=C1/C(=O)OC[C@H]1O	VCaP	CCK-8	72 h	20.4 µM
CCN(CC)CCNC(=O)COc1ccc(OC)cc1	CAL-27		72 h	> 20 µM
O=C(O)c1cc(/N=N/c2ccc(S(=O)(=O)Nc3ccccn3)cc2)ccc1O	VCaP	CCK-8	72 h	> 30 µM
CCN1CCN(Cc2ccc(Nc3ncc(F)c(-c4cc(F)c5nc(C)n(C(C)C)c5c4)n3)nc2)CC1	4T1	CCK-8		> 2 µM
COc1cc(C2Oc3cc([C@H]4Oc5cc(O)cc(O)c5C(=O)[C@@H]4O)ccc3OC2CO)ccc1O (stereo partly shown)	SNU-423	CCK-8	72 h	18.8 µM
COc1nc(SC)nc(OC)c1C(=O)/C=C/[c-]1cccc1.[Fe+2].c1cc[cH-]c1	4T1	MTT	72 h	214 µM
CC(C)c1cc(-c2n[nH]c(=O)n2-c2ccc3c(ccn3C)c2)c(O)cc1O	MDA-MB-415	imaging	24 h	0.024 µM
CCOc1ccc(-c2cnc3c(n2)CCCC3)cc1	MCF-10A		48 h	> 50 µM
O=C(NC(=S)NCCCNC(=S)NC(=O)c1ccc2ccccc2c1)c1ccc2ccccc2c1	MCF-10A		48 h	90.2 µM
COc1cc(OC)c(/C=C/S(=O)(=O)Nc2ccc(OC)c(N)c2)c(OC)c1	N417	trypan blue	96 h	0.004 µM
CCOc1cccc(-c2cnc3c(n2)CCCC3)c1	MCF-10A		48 h	30.9 µM
CC(=O)CC(c1ccccc1)c1c(O)c2ccccc2oc1=O (stereo not shown)	CAL-27		72 h	> 20 µM
S=C(NN=Cc1ccc(Cl)s1)Nc1ccccc1	CRFK			10.1 µM
c1ccc(-c2cccc(-c3cnc4c(n3)CCCC4)c2)cc1	MCF-10A		48 h	> 50 µM

SMILES	cell line	method	time	IC50
CC(C)c1ccccc1S(=O)(=O)c1cc(N)c2ncccc2c1[N+](=O)[O-]	CAL-27		72 h	> 20 µM
CC(C)C[C@H](NC(=O)[C@H](Cc1ccccc1)NC(=O)c1cnccn1)B(O)O	SCLC-21H	ATP luminescence		0.011 µM
O=C1Nc2ccc(Cl)cc2[C@@](C#CC2CC2)(C(F)(F)F)O1	CAL-27		72 h	> 20 µM
CCCCc1cccc(-c2cnc3c(n2)CCCC3)c1	MCF-10A		48 h	> 50 µM
COc1cc(Nc2nccc(-c3cnn4nc(OC)ccc34)n2)cc(C(F)(F)F)c1	OVK18	ATP luminescence		0.41 µM
COc1ccc(-c2cnc3c(n2)CCCC3)cc1Cl	MCF-10A		48 h	35.7 µM
CC(C)c1cccc(C(C)C)c1-n1c(Cl)c(Cl)n(-c2c(C(C)C)cccc2C(C)C)c1=[Se]	HCT-15	MTT	72 h	14.2 µM
Nc1nc(Nc2ccccc2)nc2c1ncn2[C@@H]1O[C@H](CO)[C@@H](O)[C@H]1O	CAL-27		72 h	> 20 µM
O=C(c1cc(Cl)c(Cl)[nH]1)c1c(O)ccc(Cc2ccc(O)c(C(=O)c3cc(Cl)c(Cl)[nH]3)c2O)c1O	MDCK	MTT	72 h	25 µg/mL
Clc1ccc2c(c1)N=C(N1CCNCC1)c1ccccc1N2	CAL-27		72 h	> 20 µM
C[C@H]1[C@@H](O)O[C@@H]2O[C@@]3(C)CC[C@H]4[C@H](C)CC[C@@H]1[C@@]24OO3	MCF-10A	CCK-8	48 h	44.4 µM
COc1cc2nc(N3CCN(C(=O)c4ccco4)[C@H]4CCCC[C@H]43)nc(N)c2cc1OC (racemic)	CAL-27		72 h	13.3 µM
O=C1CCCCC1C1C2C=CC=CC1C(C1CC1)=C2 (stereo not shown)	K562	flow cytometry		0.017 µM
N#Cc1ccc(COC[C@H]2O[C@@H](n3c(NCc4ccc(Cl)c(Cl)c4)nc4c(N)ncnc43)[C@H](O)[C@@H]2O)cc1	CAL-27		72 h	> 20 µM
O=C(C=C[c-]1cccc1)c1ccc[nH]1.[Fe+2].c1cc[cH-]c1	4T1	MTT	72 h	76.5 µM
